The source of these data is ChEMBL document CHEMBL3352363, “1,4-disubstituted-[1,2,3]triazolyl-containing analogues of MT-II: design, synthesis, conformational analysis, and biological activity” (J Med Chem, 2014).

Where a SMILES comes first, the peptide text is derived from it. Bridges are numbered along the chain shown (N, C = ends). Triazole bridges read from a SMILES are 1,4-linked. [ ]: non-standard residue; d: D form. Lys(N3) = [N-]=[N+]=NCCCC[C@H](N)C(=O)O; Nle = CCCC[C@H](N)C(=O)O; Pra = C#CC[C@H](N)C(=O)O

Holding throughout (type): functional, cell-based
The target of assay [1] is Melanocortin receptor 3 (Mus musculus, UniProt P33033). Briefly: Activity at mouse MC3R expressed in HEK293 cells assessed as cAMP accumulation by CRE/beta-galactosidase reporter gene assay. The method in brief: (§1)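 Stably transfected HEK-293 cells transiently transfected with 4 μg CRE/β-galactosidase reporter, 5000–15000 cells plated on collagen-treated wells overnight. Lysates frozen −80 °C; ONPG substrate at 37 °C, OD405 normalized to protein (OD595).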
Melanocortin receptor 3, sequence (P33033 whole entry): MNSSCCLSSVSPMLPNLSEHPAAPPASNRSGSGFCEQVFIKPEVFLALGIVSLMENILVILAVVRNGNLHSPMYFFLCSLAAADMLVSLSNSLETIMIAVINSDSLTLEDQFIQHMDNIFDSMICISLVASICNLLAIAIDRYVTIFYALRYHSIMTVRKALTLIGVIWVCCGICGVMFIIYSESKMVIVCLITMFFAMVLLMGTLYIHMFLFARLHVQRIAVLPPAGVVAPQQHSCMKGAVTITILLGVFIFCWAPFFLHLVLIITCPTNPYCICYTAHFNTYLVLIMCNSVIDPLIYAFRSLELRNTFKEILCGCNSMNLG
(In general: Cyclic AMP is a second messenger, typically raised through Gs and lowered through Gi signalling.)

The target in assay [2] is Melanocortin receptor 4 (Mus musculus, UniProt P56450). Briefly: Activity at mouse MC4R expressed in HEK293 cells assessed as cAMP accumulation by CRE/beta-galactosidase reporter gene assay. In a few lines:
as §1

The target of assay [3] is Melanocortin receptor 5 (Mus musculus, UniProt P41149). Briefly: Activity at mouse MC5R expressed in HEK293 cells assessed as cAMP accumulation by CRE/beta-galactosidase reporter gene assay. The method in brief:
as §1

The target of assay [4] is Melanocyte-stimulating hormone receptor (Mus musculus, UniProt Q01727). Briefly: Activity at mouse MC1R expressed in HEK293 cells assessed as cAMP accumulation by CRE/beta-galactosidase reporter gene assay. In a few lines:
as §1

Melanocortin receptor 4, sequence (P56450 whole entry): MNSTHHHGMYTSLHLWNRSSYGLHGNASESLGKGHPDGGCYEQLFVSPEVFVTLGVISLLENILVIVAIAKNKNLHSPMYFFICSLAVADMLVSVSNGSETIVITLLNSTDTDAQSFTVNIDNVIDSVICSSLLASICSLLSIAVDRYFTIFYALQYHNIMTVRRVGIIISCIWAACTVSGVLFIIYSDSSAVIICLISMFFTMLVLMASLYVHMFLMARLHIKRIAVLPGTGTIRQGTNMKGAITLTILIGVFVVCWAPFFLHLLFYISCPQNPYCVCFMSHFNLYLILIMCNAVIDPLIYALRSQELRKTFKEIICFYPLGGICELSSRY
Melanocortin receptor 5, sequence (P41149 whole entry): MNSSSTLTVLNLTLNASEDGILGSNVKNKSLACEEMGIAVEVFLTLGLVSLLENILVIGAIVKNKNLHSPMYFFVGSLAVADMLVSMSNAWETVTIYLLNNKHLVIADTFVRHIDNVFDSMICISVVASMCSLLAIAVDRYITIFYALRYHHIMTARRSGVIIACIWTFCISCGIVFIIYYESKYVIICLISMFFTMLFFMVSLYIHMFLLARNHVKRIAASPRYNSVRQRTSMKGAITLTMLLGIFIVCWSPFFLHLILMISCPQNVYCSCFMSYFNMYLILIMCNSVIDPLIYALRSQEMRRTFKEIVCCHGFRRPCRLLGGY
Melanocyte-stimulating hormone receptor, sequence (Q01727 whole entry): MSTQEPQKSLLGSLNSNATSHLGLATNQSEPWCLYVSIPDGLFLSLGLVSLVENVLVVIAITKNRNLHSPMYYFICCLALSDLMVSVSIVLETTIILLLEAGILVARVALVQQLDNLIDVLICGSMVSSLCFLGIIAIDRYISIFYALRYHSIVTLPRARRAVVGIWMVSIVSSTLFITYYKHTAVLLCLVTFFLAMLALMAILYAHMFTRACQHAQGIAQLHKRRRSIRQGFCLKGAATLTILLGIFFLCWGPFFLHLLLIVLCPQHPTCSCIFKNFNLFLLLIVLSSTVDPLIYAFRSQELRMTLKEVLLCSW

The term EC50 denotes the concentration at which the effect is half-maximal. As for `CCCC[C@H](NC(C)=O)C(=O)N[C@@H](CC(=O)O)C(=O)N[C@@H](Cc1c[nH]cn1)C(=O)N[C@H](Cc1ccccc1)C(=O)N[C@@H](CCCN=C(N)N)C(=O)N[C@@H](Cc1c[nH]c2ccccc12)C(=O)N[C@@H](CCCCN)C(N)=O`, the EC50 in assay [1] is 1.1 nM; in assay [2], 0.21 nM.

As for `C#CC[C@H](NC(=O)[C@H](Cc1c[nH]c2ccccc12)NC(=O)[C@H](CCCNC(=N)N)NC(=O)[C@@H](Cc1ccccc1)NC(=O)[C@H](Cc1cnc[nH]1)NC(=O)[C@H](CCCCN=[N+]=[N-])NC(=O)[C@H](CCCC)NC(C)=O)C(N)=O`, in assay [3], the EC50 worked out at 1.9 nM.

Take `CCCCCC[C@H](NC(=O)[C@H](Cc1c[nH]c2ccccc12)NC(=O)[C@H](CCCNC(=N)N)NC(=O)[C@@H](Cc1ccccc1)NC(=O)[C@H](Cc1cnc[nH]1)NC(=O)[C@H](CN=[N+]=[N-])NC(=O)[C@H](CCCC)NC(C)=O)C(N)=O`: the EC50 in assay [4] is 0.53 nM; in assay [1] it was 1.32 nM; in assay [2], 0.14 nM; in assay [3], 0.13 nM.

In the case of `CCCC[C@H](NC(C)=O)C(=O)N[C@H]1Cc2cn(nn2)CCCC[C@@H](C(N)=O)NC(=O)[C@H](Cc2c[nH]c3ccccc23)NC(=O)[C@H](CCCNC(=N)N)NC(=O)[C@@H](Cc2ccccc2)NC(=O)[C@H](Cc2cnc[nH]2)NC1=O`, the EC50 in assay [4] was 5.18 nM; in assay [1], 3.14 nM; in assay [2] it was 1.62 nM; in assay [3] it was 1.93 nM.

Consider `CCCC[C@H](NC(C)=O)C(=O)N[C@H]1CCc2cn(nn2)CCC[C@@H](C(N)=O)NC(=O)[C@H](Cc2c[nH]c3ccccc23)NC(=O)[C@H](CCCNC(=N)N)NC(=O)[C@@H](Cc2ccccc2)NC(=O)[C@H](Cc2cnc[nH]2)NC1=O`, for which the EC50 in assay [4] worked out at 0.11 nM; in assay [1], 0.29 nM; in assay [2] it was 0.22 nM; in assay [3], 0.34 nM.

Consider `CCCC[C@H](NC(C)=O)C(=O)N[C@H]1CCCc2cn(nn2)CC[C@@H](C(N)=O)NC(=O)[C@H](Cc2c[nH]c3ccccc23)NC(=O)[C@H](CCCNC(=N)N)NC(=O)[C@@H](Cc2ccccc2)NC(=O)[C@H](Cc2cnc[nH]2)NC1=O`, for which the EC50 stood at 0.1 nM in assay [4], 0.21 nM in assay [1], 0.051 nM in assay [2] and 0.042 nM in assay [3].

Consider `CCCC[C@H](NC(C)=O)C(=O)N[C@H]1CCCCc2cn(nn2)C[C@@H](C(N)=O)NC(=O)[C@H](Cc2c[nH]c3ccccc23)NC(=O)[C@H](CCCNC(=N)N)NC(=O)[C@@H](Cc2ccccc2)NC(=O)[C@H](Cc2cnc[nH]2)NC1=O`, for which the figures for the EC50 in assay [4] and in assay [1] were 0.087 nM and 0.2 nM, respectively.

On to `CCCC[C@H](NC(C)=O)C(=O)N[C@H]1CCCn2cc(nn2)CC[C@@H](C(N)=O)NC(=O)[C@H](Cc2c[nH]c3ccccc23)NC(=O)[C@H](CCCNC(=N)N)NC(=O)[C@@H](Cc2ccccc2)NC(=O)[C@H](Cc2cnc[nH]2)NC1=O`, for which the EC50 was 0.71 nM in assay [4], 1.91 nM in assay [1], 0.85 nM in assay [2] and 1.88 nM in assay [3].

As to `CCCC[C@H](NC(C)=O)C(=O)N[C@H]1CCn2cc(nn2)CCC[C@@H](C(N)=O)NC(=O)[C@H](Cc2c[nH]c3ccccc23)NC(=O)[C@H](CCCNC(=N)N)NC(=O)[C@@H](Cc2ccccc2)NC(=O)[C@H](Cc2cnc[nH]2)NC1=O`, the EC50 in assay [4] was found to be 0.074 nM; in assay [1], 0.2 nM; in assay [2], 0.048 nM; in assay [3] it was 0.045 nM.

In the case of `CCCC[C@H](NC(C)=O)C(=O)N[C@H]1Cn2cc(nn2)CCCC[C@@H](C(N)=O)NC(=O)[C@H](Cc2c[nH]c3ccccc23)NC(=O)[C@H](CCCNC(=N)N)NC(=O)[C@@H](Cc2ccccc2)NC(=O)[C@H](Cc2cnc[nH]2)NC1=O`, the EC50 stood at 0.53 nM in assay [4], 0.6 nM in assay [1] and 0.14 nM in assay [2].

Take `CCCC[C@H](NC(C)=O)C(=O)N[C@H]1CCc2cn(nn2)CC[C@@H](C(N)=O)NC(=O)[C@H](Cc2c[nH]c3ccccc23)NC(=O)[C@H](CCCNC(=N)N)NC(=O)[C@@H](Cc2ccccc2)NC(=O)[C@H](Cc2cnc[nH]2)NC1=O`: the EC50 in assay [4] came out at 0.32 nM; in assay [1], 0.63 nM; in assay [2], 0.14 nM; in assay [3], 0.15 nM.

For `CCCC[C@H](NC(C)=O)C(=O)N[C@H]1CCn2cc(nn2)CC[C@@H](C(N)=O)NC(=O)[C@H](Cc2c[nH]c3ccccc23)NC(=O)[C@H](CCCNC(=N)N)NC(=O)[C@@H](Cc2ccccc2)NC(=O)[C@H](Cc2cnc[nH]2)NC1=O`, the EC50 in assay [4] stood at 0.2 nM; in assay [1], 0.29 nM; in assay [2] it was 0.067 nM; in assay [3], 0.07 nM.

Consider `CCCC[C@H](NC(C)=O)C(=O)N[C@H]1CCCCn2cc(nn2)C[C@@H](C(N)=O)NC(=O)[C@H](Cc2c[nH]c3ccccc23)NC(=O)[C@H](CCCNC(=N)N)NC(=O)[C@@H](Cc2ccccc2)NC(=O)[C@H](Cc2cnc[nH]2)NC1=O` (Ac-[Nle][Lys(N3)]H[dF]RW[Pra]-NH2; triazole 2-7), for which the EC50 in assay [4] came out at 0.85 nM; in assay [1], 3.7 nM; in assay [2] it was 0.58 nM; in assay [3], 1.76 nM.
